Where no end group is shown, it is not given here.
Tests used:
JAK1 FERM–SH2 = assay: Co-purification and size exclusion chromatography of JAK1/receptor complexes; format: binding, human; conditions: large scale co-expression, Ni-IMAC, TEV cleavage, SDS-PAGE
Outline: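 His-JAK1 FERM–SH2 (G35–K559) co-expressed in insect cells with one of two GST-tagged partners, co-infected at 1:1 viral ratio: GST-IFNLR1 (K250–T299), or a chimera of IFNLR residues K250–R260 fused to IL-10RA K264–K303. Lysates purified by Ni-IMAC then SEC. Complex fractions TEV-cleaved and put through a second SEC round.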

JAK1 FERM–SH2 I240F = JAK1 FERM–SH2 I240F (human, UniProt P23458 35-559, Ile240 to phenylalanine); assay: BLI
Sequence of JAK1 FERM–SH2 I240F (P23458 35-559 I240F): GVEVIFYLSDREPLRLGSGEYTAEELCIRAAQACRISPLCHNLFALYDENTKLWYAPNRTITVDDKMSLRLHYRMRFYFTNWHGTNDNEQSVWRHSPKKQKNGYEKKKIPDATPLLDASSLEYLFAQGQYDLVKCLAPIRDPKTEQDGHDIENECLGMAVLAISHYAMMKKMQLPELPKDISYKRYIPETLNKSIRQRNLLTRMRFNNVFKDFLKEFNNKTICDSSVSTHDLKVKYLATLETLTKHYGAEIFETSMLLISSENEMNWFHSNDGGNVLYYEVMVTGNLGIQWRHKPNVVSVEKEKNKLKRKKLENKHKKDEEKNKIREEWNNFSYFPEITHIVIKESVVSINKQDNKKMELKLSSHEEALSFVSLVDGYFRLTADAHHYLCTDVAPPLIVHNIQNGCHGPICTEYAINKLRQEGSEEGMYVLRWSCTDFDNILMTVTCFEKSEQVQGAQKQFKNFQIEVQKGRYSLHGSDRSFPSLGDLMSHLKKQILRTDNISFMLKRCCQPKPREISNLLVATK

JAK1 FERM–SH2 I240L = JAK1 FERM–SH2 I240L (human, UniProt P23458 35-559, Ile240 to leucine); assay: BLI
Sequence of JAK1 FERM–SH2 I240L (P23458 35-559 I240L): as the sequence (P23458 35-559 I240F) above, with F206L counted along it

[1] = molecular target: human JAK1 FERM–SH2 (as used in BioLayer Interferometry) (human, UniProt P23458 35-559); assay: BLI
Sequence of human JAK1 FERM–SH2 (as used in BioLayer Interferometry) (P23458 35-559): as the sequence (P23458 35-559 I240F) above, with F206I counted along it

[2] = molecular target: human JAK1 FERM–SH2 (residues 35–559), His tag released with TEV (human, UniProt P23458 35-559); assay: SEC-MALS
Sequence of human JAK1 FERM–SH2 (residues 35–559), His tag released with TEV (P23458 35-559): as the sequence (P23458 35-559 I240F) above, with F206I counted along it

| complex formation with JAK1 on purification / SEC (in words) (JAK1 FERM–SH2) | koff [1] [s⁻¹] | kon [1] [M⁻¹ s⁻¹] | Molecule | also measured |
| --- | --- | --- | --- | --- |
| formed a stable complex with JAK1 | – | – | IL10RA: GST-tagged human receptor cytoplasmic fragment with putative box1 and box2 motifs ({GST}-QLYVRRRKKLPSVLLFKKPSPFIFISQRPSPETQDTIHPLDEEAFLK) | – |
| form a stable complex with JAK1 | – | – | peptide containing IFNLR1 box1 and box2: GST-tagged IFNLR1 box1/box2 fragment (residues 250–299), co-expressed with JAK1 ({GST}-KTLMGNPWFQRAKMPRALDFSGHTHPVATFQPSRPESVNDLFLCPQKELT) | – |
| did not co-purify with JAK1 | – | – | box2 fragment of IFNLR1: GST-tagged fragment of IFNLR1 containing box2 sequences (residues 270–299) ({GST}-SGHTHPVATFQPSRPESVNDLFLCPQKELT) | – |
| – | 0.089 | 72500 | KTLMGNPWFQRAKMPRALDFS (peptide, UniProt Q8IU57 250-270, looked up, also: biotin, position not given here) [biotinylated IFNLR1 box1 peptide (residues 250–270)] | binding result (JAK1 FERM–SH2 I240F): binds; binding result (JAK1 FERM–SH2 I240L): binds |
| – | 0.0544 | 34600 | KTLMGNPWFQRAKMPRALDFSGHTHPVATFQPSRPESVND (peptide, UniProt Q8IU57 250-289, looked up, also: biotin, position not given here) [biotinylated IFNLR1 box1Δbox2 peptide (residues 250–289)] | – |
| – | 0.00355 | 50400 | KTLMGNPWFQRAKMPRALDFSGHTHPVATFQPSRPESVNDLFLCPQKELT (peptide, UniProt Q8IU57 250-299, looked up, also: biotin, position not given here) [biotinylated IFNLR1 box1/box2 peptide (residues 250–299)] | – |
| – | – | – | KTLMGNPWFQRAKMPRALDFSGHTHPVATFQPSRPESVNDLFLCPQKELT (peptide, UniProt Q8IU57 250-299, looked up) [IFNLR1 box1/box2 peptide (residues 250–299), GST released with TEV] | stoichiometry N [2]: 1 |

— article PMC4899269 (Structure (London, England : 1993), 2016)
